The results in this text go back to PubChem BioAssay AID373 (The Scripps Research Institute Molecular Screening Center, 2006).

The campaign covered roughly 60,000 compounds. About 60 (0.1%) were called active.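 Rule for the calls: active = activation above the screen-wide mean plus 3 SD (cut at about 4.5% in these data, passing the limit was not always enough); inactive = the rest, inconclusive results apart.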 What follows is part of a selection rich in actives, with near analogues and random picks from the rest.

The experiment addresses Sphingosine 1-phosphate receptor 3 (Homo sapiens) (UniProt Q99500). Kind of experiment: activators of S1P3 receptor signaling – cell-based, primary and confirmation, NFAT-BLA reporter, primary screen (AID 373). The essentials:
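Benchmarks: high control 1 µM S1P / System: stable CHO line with human S1P3, Gα16, NFAT-BLA reporter / Dosing: single compound concentration, 4.5 µM final / Timing: 4 h compound at 37 °C, 2 h substrate at RT / Measured by: FRET β-lactamase substrate fluorescence, excitation 405 nm, 460/535 nm emission ratio, background-subtracted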

The mark [1] stands for this setting: S1P3 NFAT-BLA reporter cells, agonism, FRET ratio, at 4.5 µM, stronger effect = higher value, relative to 1 µM S1P, basal subtracted.

Sphingosine 1-phosphate receptor 3 (Homo sapiens), sequence (Q99500 whole entry, looked up): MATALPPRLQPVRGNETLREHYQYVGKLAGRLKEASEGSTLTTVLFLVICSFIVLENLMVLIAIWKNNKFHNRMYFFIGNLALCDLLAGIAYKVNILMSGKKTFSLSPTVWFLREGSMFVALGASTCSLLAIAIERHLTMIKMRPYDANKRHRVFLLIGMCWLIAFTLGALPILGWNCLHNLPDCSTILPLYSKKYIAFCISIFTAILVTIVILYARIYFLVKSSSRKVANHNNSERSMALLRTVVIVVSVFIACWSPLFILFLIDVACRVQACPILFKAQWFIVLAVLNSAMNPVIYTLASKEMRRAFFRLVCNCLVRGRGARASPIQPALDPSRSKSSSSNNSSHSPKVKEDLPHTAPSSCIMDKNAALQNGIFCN

Consider `CC(NC(=O)c1cc(-c2ccccc2)on1)c1ccccc1` (stereo not drawn), for which the activation under setting [1] is -1.3% (inactive).

As for `O=C(Nc1ccc2c(c1)nc1n2CCCCC1)c1cc(S(=O)(=O)N2CCOCC2)ccc1Cl`, under setting [1], the activation was -0.4% (inactive).

With `C=C(C)c1cccc(C(C)(C)NC(=O)N2CCN(c3ncccn3)CC2)c1`, the activation under setting [1] is -0.9% (inactive).

Consider `CC(C)C(=O)Nc1c(C(=O)c2ccc(F)cc2)oc2ccccc12`, for which, under setting [1], the activation was -0.2% (inactive).

With `O=C(CN1CCOCC1)N1CCCc2c1c(=O)oc1ccc(OCc3ccccc3)cc21`, under setting [1], the activation was -1% (inactive).

Regarding `COCCOC(=O)C1=C(C)N=c2s/c(=C\c3cccs3)c(=O)n2C1c1cccs1` (stereo not drawn), the activation under setting [1] was -2% (inactive).

With `CC1(C)CC(=O)c2cc(OCC(=O)NCC3CCCO3)ccc2O1` (stereo not drawn), the activation under setting [1] is -0.8% (inactive).

Consider `CN(CCc1ccccn1)S(=O)(=O)c1ccc2c3c(cccc13)C(=O)N2`, for which the activation under setting [1] is 0.3% (inactive).

For the compound `CC(=O)N1CC2(C)CN(C(C)=O)CC(C)(C1)C2=O`, under setting [1], the activation is 0% (inactive).

Regarding `Cc1ccc2c(c1)sc1ncc(NC(=O)c3ccccc3)c(=O)n12`, the activation under setting [1] was -1.1% (inactive).

For the compound `O=C(NCCc1ccco1)c1nn(Cc2ccccc2)c(=O)c2ccccc12`, the activation under setting [1] was 0.7% (inactive).

As to `Cc1ccnc(N2C(=O)c3ccccc3C2Nc2ccc3c(c2)OCCO3)c1` (stereo not drawn), the activation under setting [1] is 0.3% (inactive).

With `COc1ccc(OC)c(NC(=O)CSc2nc3cccnc3n2C)c1`, under setting [1], the activation was 0.2% (inactive).

As to `COc1ccc(Cn2c(=O)sc3ccccc32)cc1OC`, the activation under setting [1] was -0.4% (inactive).

Take `O=C(NC(c1ccccc1)c1ccccc1)N1CCN(CCO)CC1`: the activation under setting [1] was 0.8% (inactive).

With `CC(C)Cn1c(N)c(C(=O)NCc2cccs2)c2nc3ccccc3nc21`, the activation runs as follows: (S1P3 NFAT-BLA reporter cells, agonism, FRET ratio; at 4.5 µM; stronger effect = higher value; relative to 1 µM S1P, basal subtracted) 8.2% (active); (S1P3 NFAT-BLA reporter cells, agonism, FRET ratio; measured here: confirmation screen, triplicate average; at 4.5 µM; stronger effect = higher value; relative to 1 µM S1P, basal subtracted) 5.4%.

Turning to `C=CCn1c(N)c(C(=O)OCC(C)C)c2nc3ccccc3nc21`, the activation under setting [1] is 0.4% (inactive).

Consider `C=CCn1c(N)c(S(=O)(=O)c2cccs2)c2nc3ccccc3nc21`, for which, under setting [1], the activation was -0.5% (inactive).

On to `CCCOC(=O)CC1C(=O)NCCN1Cc1ccc(F)cc1` (stereo not drawn), for which, under setting [1], the activation was 0.3% (inactive).

With `COc1cc(OC)cc(C(=O)Nc2ncc3c(n2)CC(C)(C)CC3=O)c1`, under setting [1], the activation is -1.1% (inactive).

As to `CN1CCN(C(=O)c2ccc(NS(=O)(=O)c3ccccc3)cc2)CC1`, the activation under setting [1] is -0.2% (inactive).

Turning to `CCOc1cc(C(=O)N2CCc3cc(OC)c(OC)cc3C2)ccc1OC(F)F`, under setting [1], the activation was -0.2% (inactive).

Regarding `COc1ccc(S(=O)(=O)N2CCN(C(=O)c3cccs3)CC2)cc1OC`, the activation under setting [1] is 0% (inactive).

For the compound `Cc1c2cnn(-c3ccccc3)c(=O)c2c(C)n1CCCC(=O)N1CCN(C)CC1`, the activation under setting [1] is -1.3% (inactive).

On to `COc1ccc(C(=O)OCC(=O)c2ccc(C)c(S(=O)(=O)N3CCOCC3)c2)cc1OC`, for which, under setting [1], the activation is -1% (inactive).

On to `CC1(C)CC(CCC(=O)Nc2ccccc2Cl)C(=O)O1` (stereo not drawn), for which the activation under setting [1] was -0.9% (inactive).

`Cc1ccccc1-n1c(SCC(=O)NCc2cccs2)nnc1-c1ccncc1`: the activation under setting [1] was 0.9% (inactive).

On to `CC1(C)Oc2ccc(C(=O)N3CCOCC3)cc2N(CC(=O)Nc2ccccc2)C1=O`, for which the activation under setting [1] was -0.1% (inactive).

In the case of `CCCCc1nc2c(=O)[nH]c3ccccc3c2o1`, under setting [1], the activation is -0.4% (inactive).

With `C=CCn1c(C2CC(=O)N(c3ccc(C)cc3)C2)nc2ccccc21` (stereo not drawn), the activation under setting [1] was -2.5% (inactive).

For the compound `O=C(COc1ccccc1)N1CCc2ccccc2C1`, the activation under setting [1] is 0.4% (inactive).

As to `CC(=O)CSc1nnc(CSc2ncccn2)n1C1CCCCC1`, the activation under setting [1] was -0.6% (inactive).

`CC1(C)CC(=O)C(C2=NC(C)(C)Cc3ccccc32)=C(O)C1`: the activation under setting [1] is -2% (inactive).

For `CC(C)C(=O)Nc1cccc(C(=O)Nc2ccc3c(c2)OCO3)c1`, the activation under setting [1] was -1.2% (inactive).

Turning to `COc1ccc(OC)c2c1sc(=NC(=O)CN1C(=O)CCC1=O)n2C`, the activation under setting [1] was -2.3% (inactive).

Turning to `OCc1nc(CO)n(Cc2ccccc2)n1`, the activation under setting [1] is -1% (inactive).

Consider `COc1ccc(N2C(=O)CN=C2Nc2cccc(C)c2C)cc1OC`, for which the activation under setting [1] was 0.2% (inactive).

Turning to `CCCc1nnc(NC(=O)CN2C(=O)c3ccccc3S2(=O)=O)s1`, the activation under setting [1] was -1% (inactive).

Regarding `CCOC(=O)c1sc(/N=C/Nc2nc(C)c(C(=O)OCC)s2)nc1C`, the activation under setting [1] is -1.5% (inactive).

For `N#CCCN(CCC#N)c1nnc(-c2ccccc2)s1`, under setting [1], the activation is -0.2% (inactive).

For `CCOC(=O)C1C(=O)C=C(c2ccc(OC)cc2)CC1c1ccco1` (stereo not drawn), the activation under setting [1] is -1.9% (inactive).

For the compound `Cc1nc(SC(C)C)[nH]c(=O)c1Cc1ccccc1`, under setting [1], the activation is 0.1% (inactive).

In the case of `CCCc1cc(=O)oc2c(C)c(O)c(CN3CCCCC3)cc12`, under setting [1], the activation was -2.1% (inactive).

As to `CCC(=O)Nc1ccccc1C(=O)N1CCN(Cc2ccccc2)CC1`, the activation under setting [1] was -1.1% (inactive).

In the case of `NS(=O)(=O)c1ccc(NS(=O)(=O)/C=C/c2ccccc2)cc1`, under setting [1], the activation was 1.3% (inactive).

As for `Cc1occc1C(=O)Nc1cccc(Cn2cccn2)c1`, the activation under setting [1] is -0.4% (inactive).

Take `COc1ncnc2sc3c(c12)CCCC3`: the activation under setting [1] is -0.3% (inactive).

As to `COc1ccc(C)cc1S(=O)(=O)NC1CCCCC1`, the activation under setting [1] was -0.3% (inactive).

On to `CCOc1cccc(/C(O)=C2/C(=O)C(=O)N(CCOC)C2c2ccncc2)c1` (stereo not drawn), for which the activation under setting [1] is -1.3% (inactive).

With `CCOC(=O)c1sc(NC(=O)C(CC)Sc2nccn2C)nc1C` (stereo not drawn), under setting [1], the activation is -1.7% (inactive).

As for `Cc1cccc(NC(=O)CN2CCCN(S(=O)(=O)c3ccc(Br)s3)CC2)c1`, the activation under setting [1] was -1.4% (inactive).

As for `CCOC(=O)c1cc(-c2nnc(-c3cc(OC)c(OC)c(OC)c3)o2)c(C)nc1C`, the activation under setting [1] is -1.5% (inactive).

Regarding `CCOC(=O)c1c(C(C#N)C#N)cc(C)nc1C`, the activation under setting [1] was -3.8% (inactive).

As for `O=C(Cn1nnc(-c2ccccc2)n1)NCc1ccccc1`, the activation under setting [1] is -0.5% (inactive).

For the compound `Cc1cc(C)nc(SCc2nnc(SCC(=O)Nc3ncc(C)s3)n2Cc2ccco2)n1`, the activation under setting [1] is 0% (inactive).

For the compound `CCn1ncc(C2=NOC(C(=O)Nc3ccccc3C(=O)OC)C2)c1C` (stereo not drawn), the activation under setting [1] was -0.6% (inactive).

As for `CC1Cc2cc(/C(O)=C3\C(=O)C(=O)N(CCN4CCOCC4)C3c3ccccc3F)ccc2O1` (stereo not drawn), the activation under setting [1] is 0.5% (inactive).

For `CC1CN(C(=O)CN2C(=O)NC(C)(c3ccccc3)C2=O)CC(C)O1` (stereo not drawn), the activation under setting [1] was 1.6% (inactive).

For `O=C1NC(Nc2nc3ccccc3s2)(C(F)(F)F)C(=O)N1C1CCCCC1` (stereo not drawn), the activation under setting [1] is -0.5% (inactive).

Regarding `Cc1nc(SCC(=O)Nc2cc(C)on2)c2c3c(sc2n1)CCCC3`, the activation under setting [1] was -0.8% (inactive).

Turning to `CCOc1ccc(NC(=O)N(CCC(C)C)C(C)c2ccco2)cc1` (stereo not drawn), the activation under setting [1] was -0.3% (inactive).

Take `Cc1cc(=O)n(C)c(=O)n1CCCNc1ccccc1`: the activation under setting [1] was -0.2% (inactive).
